Sampled rows, rich in hits. Any-hit rate of the full collection: about 3.5%.
RGS4 pot: potentiators or activators of RGS4 | AID 463111 | HEK293 M3R/inducible RGS4, carbachol calcium flux Fluo4; stronger effect = lower value | B-score at 10 µM | hit rate 0.92% among 310,000;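 active means B-score of the integrated calcium signal more than 4 SD below the library mean, with starting fluorescence not abnormally high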;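 further: negative B-score means reduced calcium response which marks RGS4 activation or potentiation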
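Detection: kinetic calcium fluorescence imaging with Fluo4-AM dye, 2 µM / Material: HEK293 cells with stable M3R and inducible RGS4 / Schedule: recording 10 s baseline at 1 Hz, 100 s post-agonist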
MrgX1 antagonist: antagonists of human MrgX1 receptor; Q96LB2; MRGX1-HEK293 calcium flux, Fluo-4, BAM8-22 antagonism; stronger effect = lower value; B-score at 10 µM; hit rate 1.3% among 310,000; AID 588676;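 active means calcium-response B-score plate-corrected more than 3 library SD below zero, starting fluorescence within 5 deviations, no agonist response on first addition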;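 further: peak minus trough fluorescence over baseline after final BAM8-22 challenge near maximal dose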
MrgX1 ag: activates human MrgX1 receptor signaling; Q96LB2; MrgX1-HEK293 cells, Fluo-4 calcium fluorescence, agonist mode; stronger effect = higher value; B-score at 10 µM; hit rate 0.44% among 310,000; AID 588627;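 active means calcium response B-score plate-corrected fluorescence ratio at least 3 library SD, with starting fluorescence B-score inside 5 SD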
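Test system: HEK293 cells stably expressing human MrgX1 receptor; amount: 15,000 cells per well; doses: compound delivered in addition one of three; times: overnight plating before 1 h dye loading; detection: Fluo-4 NW calcium-flux fluorescence, kinetic read; read-out basis: B-scored fluorescence response ratio; controls: positive and negative controls per plate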
RGS4 block: inhibitors of human RGS4. P49798. HEK293 M3R/RGS4 inducible, Fluo-4 calcium flux; stronger effect = higher value; triggered by carbachol at its EC20. B-score at 10 µM. hit rate 0.45% among 310,000;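 active means B-score, a plate-corrected calcium signal, over three deviations above library mean, with baseline fluorescence within five deviations of library mean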;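 further: RGS4 expression induced by doxycycline in cells with stable M3 receptor; B-score is computed from the integrated fluorescence ratio over baseline after carbachol; higher B-score means a larger calcium signal and so more RGS4 inhibition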
Target sequence (P49798 whole entry, looked up): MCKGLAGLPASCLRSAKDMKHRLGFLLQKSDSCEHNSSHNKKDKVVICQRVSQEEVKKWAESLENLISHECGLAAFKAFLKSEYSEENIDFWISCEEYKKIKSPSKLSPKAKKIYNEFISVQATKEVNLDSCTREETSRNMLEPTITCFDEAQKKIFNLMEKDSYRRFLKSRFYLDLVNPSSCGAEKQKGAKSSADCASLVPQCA
MrgX1 PAM: human MrgX1 positive allosteric modulation, primary screen; hit rate 0.63% among 310,000; AID 588675; Q96LB2; B-score at 10 µM; MrgX1-HEK293, Fluo-4 calcium flux, FDSS; stronger effect = higher value;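 active means plate-corrected calcium response at least 3 library SD above typical, normal starting fluorescence, not activating the receptor alone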;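 further: compound read alongside a low EC10 to EC30 dose of BAM8-22 agonist; peak minus trough fluorescence over baseline measured at the second addition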
Numbers stand for hits.

Screening O=C(COc1ccc(S(=O)(=O)NC2CCCCC2)cc1)NCc1cccnc1 returned RGS4 pot inactive, MrgX1 antagonist inactive, MrgX1 ag inactive, RGS4 block inactive and MrgX1 PAM inactive.
Screening O=C(CSc1nnc(-c2cccnc2)o1)Nc1nccs1 returned RGS4 pot inactive, MrgX1 antagonist inactive, MrgX1 ag inactive, RGS4 block inactive and MrgX1 PAM inactive.
Screening CCCn1c(N2CCN(Cc3ccc(Cl)cc3)CC2)nc2ccccc21 returned RGS4 pot inactive, MrgX1 antagonist inactive, MrgX1 ag 30, RGS4 block inactive and MrgX1 PAM inactive.
Nc1ncnc2c1ncn2[C@H]1C[C@H](O)[C@@H](COP(=O)(O)O)O1 was read as RGS4 pot inactive, MrgX1 antagonist inactive, MrgX1 ag inactive, RGS4 block inactive and MrgX1 PAM inactive.
For O=C1/C(=C\c2cc(Cl)c(O)c(Cl)c2)SC(=S)N1Cc1ccccc1 the results were RGS4 pot inactive, MrgX1 antagonist inactive, MrgX1 ag inactive, RGS4 block inactive and MrgX1 PAM inactive.
Screening CC(C)CNC(=O)/C(C#N)=C1\N=C(NC(=O)c2ccco2)c2ccccc21 returned RGS4 pot inactive, MrgX1 antagonist -4.8, MrgX1 ag inactive, RGS4 block inactive and MrgX1 PAM inactive.
CCc1cccc2c(C(=O)COC(=O)c3nn(C)c(=O)c4ccccc34)c[nH]c12 was read as RGS4 pot -7.3, MrgX1 antagonist inactive, MrgX1 ag inactive, RGS4 block inactive and MrgX1 PAM inactive.
O=C(Cn1cc2c(n1)CCCCC2)N1CCc2ccccc2C1 was read as RGS4 pot inactive, MrgX1 antagonist inactive, MrgX1 ag inactive, RGS4 block inactive and MrgX1 PAM inactive.
`C/C(=C\C(=S)Nc1ccccc1)Nc1ccc2ccccc2c1` gave RGS4 pot inactive, MrgX1 antagonist -4.5, MrgX1 ag inactive, RGS4 block inactive and MrgX1 PAM inactive.
Screening COc1ccccc1C(=O)NC(=Nc1nc2ccccc2o1)NC(=O)c1ccccc1OC returned RGS4 pot -7.2, MrgX1 antagonist inactive, MrgX1 ag inactive, RGS4 block inactive and MrgX1 PAM inactive.
`CN(C)c1ccc(/C=C2\C(=N)N3C(=NC2=O)Sc2cc(S(C)(=O)=O)ccc23)cc1` gave RGS4 pot inactive, MrgX1 antagonist inactive, MrgX1 ag 29, RGS4 block inactive and MrgX1 PAM inactive.
Screening S=C(Nc1ccccc1)Nc1cc(Cl)ccc1Oc1ccccc1 returned RGS4 pot inactive, MrgX1 antagonist inactive, MrgX1 ag inactive, RGS4 block inactive and MrgX1 PAM 9.1.
CCOc1cc(CC(=O)N[C@@H](CC(C)C)c2ccccc2N2CCCCC2)ccc1C(=O)O was read as RGS4 pot inactive, MrgX1 antagonist inactive, MrgX1 ag inactive, RGS4 block inactive and MrgX1 PAM inactive.
For O=C1c2ccccc2NC(c2cccc(Cl)c2)N1N=C1CCCCCC1 (stereo not given) the results were RGS4 pot inactive, MrgX1 antagonist inactive, MrgX1 ag inactive, RGS4 block inactive and MrgX1 PAM 8.6.
`CCN1CCN(c2c(S(=O)(=O)c3ccc(C)c(C)c3)cnc3ccc(F)cc23)CC1` gave RGS4 pot inactive, MrgX1 antagonist inactive, MrgX1 ag inactive, RGS4 block inactive and MrgX1 PAM inactive.
Screening CCOCCCn1c(=N)c(C(=O)NCc2ccc3c(c2)OCO3)cc2c(=O)n3cccc(C)c3nc21 returned RGS4 pot -8.5, MrgX1 antagonist inactive, MrgX1 ag inactive, RGS4 block inactive and MrgX1 PAM inactive.
`Cc1c(NC(=O)C2(c3ccccc3)CCOCC2)c(=O)n(-c2ccccc2)n1C` gave RGS4 pot inactive, MrgX1 antagonist inactive, MrgX1 ag inactive, RGS4 block inactive and MrgX1 PAM 6.7.
`O=C(NCC(=O)N1CCCC1)c1ccc(Cl)cc1` gave RGS4 pot inactive, MrgX1 antagonist inactive, MrgX1 ag inactive, RGS4 block inactive and MrgX1 PAM inactive.
CCc1ccc(/C=C2\C(=N)N3N=C(CC(=O)N4CCCCC4)SC3=NC2=O)cc1 was read as RGS4 pot inactive, MrgX1 antagonist inactive, MrgX1 ag inactive, RGS4 block inactive and MrgX1 PAM inactive.
O=C(CCN1C(=O)S/C(=C\c2ccccc2)C1=O)N1CCOCC1 was read as RGS4 pot inactive, MrgX1 antagonist inactive, MrgX1 ag inactive, RGS4 block inactive and MrgX1 PAM inactive.

Screening data deposited in PubChem by Johns Hopkins Ion Channel Center.
